A word on the pIC50: it is −log10 of the IC50, conventionally taken in molar units.

Test [1] has as its target RAC-alpha serine/threonine-protein kinase (Homo sapiens, UniProt P31749). The test can be described thus: Inhibition of Akt1 activity assessed as decrease in GSK3 phosphorylation. Type of test: functional. The procedure, abridged: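 Akt1 enzyme (10 U/µL) preincubated 10 min at 37 °C with compound in DMSO in HEPES 20 mM, NaCl 14.3 mM, EDTA 1 mM, DTT 2 mM. Then 3 µL of 2 mM ATP and GSK3 fusion protein added, 30 min at 37 °C. Stopped at 70 °C for 5 min. Phospho-GSK3 detected by SDS-PAGE/Western or dot blot with anti-phospho (Ser21/9) antibody, ECL and densitometry.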

Test [2] can be described thus: Cytotoxicity against human KATO3 cells by MTT assay. Format: functional, cell-based. The procedure, abridged:
(§1)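 MTT colorimetric cytotoxicity assay following NCI protocols. Cells grown in DMEM with 10% heat-inactivated FBS at 37 °C, 5% CO₂.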
In general terms: Formazan colour is commonly taken as a measure of viable cells.

For a further test, the system named is HepG2. The test can be described thus: Cytotoxicity against human HepG2 cells by MTT assay. Type of test: functional, cell-based. The method in brief:
as §1

Test [3] concerns PC-3. The test can be described thus: Cytotoxicity against human PC3 cells by MTT assay. Format: functional, cell-based. The method in brief: as §1
The target in test [4] is T1, Serine/threonine-protein kinase AKT (Homo sapiens) (UniProt P31751+Q9Y243+P31749). The test can be described thus: Inhibition of GSK3-alpha phosphorylation in PC3 cells at 10 uM upto 5 hrs. Type of test: functional, cell-based. The note with it: PC-3, TDE = time-dependent effect. The method in brief:
(§2)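 PC-3 cells (2×10⁶) cultured one day in DMEM/10% FBS, then exposed to 10 µM compound for up to 5 h. Lysates (70 µg) resolved on 12% gel. Western blot with anti-phospho-GSK3α/β (Ser21/9), anti-phospho-Akt (Ser473), anti-Akt and anti-GSK3β antibodies, ECL and densitometry. Values are relative to DMSO treatment.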

The target of test [5] is T1, Serine/threonine-protein kinase AKT (Homo sapiens). The test can be described thus: Inhibition of GSK3-beta phosphorylation in PC3 cells at 10 uM upto 5 hrs. Format: functional, cell-based. To be noted: PC-3, TDE = time-dependent effect. The procedure, abridged:
as §2

Test [6] relates to PC-3. The test can be described thus: Inhibition of Akt1 phosphorylation in PC3 cells at 10 uM upto 5 hrs. The note with it: Homo sapiens. Format: functional, cell-based. The procedure, abridged: as §2
Test [7] has as its system PC-3. The test can be described thus: Antitumor activity against human PC3 cell xenografted in nude mouse at 5 mg/kg/day after 16 days. Type of test: functional. The procedure, abridged:
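Male nude mice, 4 weeks old, inoculated sc in the flank with PC-3 cells (10⁶ cells/site). At 200 mm³ tumors, randomized into groups (n = 6). Dosed iv daily for 16 days in cremophor vehicle (ethanol 7%, cremophor 7%, water). Tumors measured twice weekly by caliper, volume = length·width²/2. Inhibition is relative to vehicle at day 16.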

pIC50: −log10 of the molar value. The source made the active and inactive calls. The rule behind the calls is not given here. Some results are limits rather than exact numbers.

RAC-alpha serine/threonine-protein kinase, sequence (P31749 whole entry, the tested form may be a part): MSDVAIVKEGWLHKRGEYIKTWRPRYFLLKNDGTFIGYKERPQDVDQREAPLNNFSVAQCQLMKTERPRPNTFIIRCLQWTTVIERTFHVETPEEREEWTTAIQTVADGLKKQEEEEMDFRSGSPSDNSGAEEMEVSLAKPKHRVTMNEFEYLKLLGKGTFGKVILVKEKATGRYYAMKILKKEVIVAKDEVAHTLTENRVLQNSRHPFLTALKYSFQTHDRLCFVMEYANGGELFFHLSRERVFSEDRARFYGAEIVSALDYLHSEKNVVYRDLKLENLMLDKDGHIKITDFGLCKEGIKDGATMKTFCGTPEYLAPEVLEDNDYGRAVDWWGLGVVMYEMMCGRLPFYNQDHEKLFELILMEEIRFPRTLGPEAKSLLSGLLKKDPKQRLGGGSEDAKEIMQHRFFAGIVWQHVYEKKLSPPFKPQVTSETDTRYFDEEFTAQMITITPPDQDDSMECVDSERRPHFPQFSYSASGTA
T1 sequence (P31749 whole entry, looked up): as the sequence (P31749 whole entry, the tested form may be a part) above
T1 sequence (P31751 whole entry, looked up): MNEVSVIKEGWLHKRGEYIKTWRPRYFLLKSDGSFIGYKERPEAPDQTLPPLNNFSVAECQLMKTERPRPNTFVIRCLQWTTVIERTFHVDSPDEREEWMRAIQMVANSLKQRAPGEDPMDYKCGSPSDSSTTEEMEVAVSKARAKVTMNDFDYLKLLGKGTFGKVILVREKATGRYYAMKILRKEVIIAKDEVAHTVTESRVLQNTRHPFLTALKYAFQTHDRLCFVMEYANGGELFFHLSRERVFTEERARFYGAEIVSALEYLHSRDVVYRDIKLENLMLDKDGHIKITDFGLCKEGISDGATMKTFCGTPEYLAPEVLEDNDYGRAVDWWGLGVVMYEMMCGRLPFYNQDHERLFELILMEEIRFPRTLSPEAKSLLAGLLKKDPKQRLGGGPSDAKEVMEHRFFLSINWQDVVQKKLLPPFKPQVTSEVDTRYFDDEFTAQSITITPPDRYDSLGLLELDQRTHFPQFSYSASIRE
T1 sequence (Q9Y243 whole entry, looked up): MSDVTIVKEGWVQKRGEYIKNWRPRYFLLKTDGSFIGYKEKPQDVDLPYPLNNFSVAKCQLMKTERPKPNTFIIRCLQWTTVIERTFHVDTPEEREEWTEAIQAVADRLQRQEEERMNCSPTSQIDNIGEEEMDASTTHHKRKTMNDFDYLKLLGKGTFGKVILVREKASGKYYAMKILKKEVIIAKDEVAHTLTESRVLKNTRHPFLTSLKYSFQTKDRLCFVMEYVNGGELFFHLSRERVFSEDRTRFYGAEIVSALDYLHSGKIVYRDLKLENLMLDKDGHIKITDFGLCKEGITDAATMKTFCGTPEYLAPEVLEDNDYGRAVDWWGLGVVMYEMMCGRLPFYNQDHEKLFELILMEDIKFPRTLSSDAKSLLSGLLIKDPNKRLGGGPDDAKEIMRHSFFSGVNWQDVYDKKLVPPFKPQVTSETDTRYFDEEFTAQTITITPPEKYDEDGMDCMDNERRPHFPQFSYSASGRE

In the case of `O=C1C(Nc2cccc(Br)c2)=C(Cl)C(=O)c2[nH]ncc21`, the negative-log IC50 (pIC50) in test [1] was 4.86; in test [2], 5.05; with HepG2, 5.21.
Turning to `O=C1C(Nc2ccccc2F)=C(Cl)C(=O)c2[nH]ncc21`, the values for the pIC50 (in test [1]; in test [2]; in the test with HepG2) were 4.80, 4.69 and 4.80, respectively.
Turning to `O=C1C(Nc2cc(F)cc(F)c2)=C(Cl)C(=O)c2[nH]ncc21`, the pIC50 was < 4.30 in test [1], 4.12 in test [2] and 4.42 in the test with HepG2.
For `Cc1cc(C)cc(SC2=C(Cl)C(=O)c3[nH]ncc3C2=O)c1`, the pIC50 in test [1] is < 4.30; in test [2], < 4.00; in the test on HepG2, < 4.00.
`Nc1ccc(N)c2[nH]ncc12`: the values for the pIC50 (in test [1]; in test [2]; in the test on HepG2) were < 4.30, < 4.00 and < 4.00, respectively.
`O=C1C(Nc2ccc(F)cc2)=C(Cl)C(=O)c2[nH]ncc21`: the pIC50 in test [1] was < 4.30; in test [2], 4.21; in the test with HepG2, 4.43.
On to `O=C1C(Sc2ccc(Cl)c(Cl)c2)=C(Cl)C(=O)c2[nH]ncc21`, for which the results for the pIC50 (in test [1]; in test [2]; in the test with HepG2) were 4.91, < 4.00 and 4.05, respectively.
Regarding `CCOc1ccc(NC2=C(Cl)C(=O)c3[nH]ncc3C2=O)cc1`, the negative-log IC50 (pIC50) in test [1] is 5.31; in test [2], 5.01; in the test with HepG2, 4.95.
Turning to `O=C1C(Nc2ccc(F)cc2F)=C(Cl)C(=O)c2[nH]ncc21`, the pIC50 was 4.80 in test [1], 5.00 in test [2] and 5.70 in the test on HepG2.
`O=C1C(Nc2ccc(C(F)(F)F)cc2)=C(Cl)C(=O)c2[nH]ncc21`: the negative-log IC50 (pIC50) in test [1] is 4.91; in test [2] it was 4.86; in the test with HepG2 it was 5.04; in the test with PC-3 [3], 4.86. Besides, the inhibition entry in test [4] and in test [5] was “tde” throughout. In the test with PC-3 [6], the result was Active. The same compound had an Activity in the test with PC-3 [7] of 27.1%.
Take `O=C1C(Nc2cccc(F)c2)=C(Cl)C(=O)c2[nH]ncc21`: the negative logarithm of the IC50 (pIC50) in test [1] was 4.93; in test [2], 5.41; in the test with HepG2, 5.05; in the test with PC-3 [3] it was 5.20. For the same compound, the inhibition result in test [4] and in test [5] was “tde” in each case. Besides, the result with PC-3 [6] was Active.

Values taken from ChEMBL document CHEMBL1145295, “Synthesis and biological evaluation of 5-arylamino-6-chloro-1H-indazole-4,7-diones as inhibitors of protein kinase B/Akt” (Bioorg Med Chem Lett, 2006).
